Assay [1] addresses Human immunodeficiency virus type 1 protease (Human immunodeficiency virus 1) (UniProt Q72874). Kind of assay: concentration of compound required to inhibit 90% of RT production in HIV-1/MN-infected MT-2 cells. The note with it: MT2. The format is functional, cell-based. The essentials: (§1)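 HIV-1/MN virus stocks taken from culture supernatant of chronically infected H9/HIV-1/MN cells and used to infect MT-2 cells. Antiviral effect read out as percent reduction of reverse transcriptase activity. ED50 and ED90 are the concentrations giving 50% and 90% inhibition of RT production. Values are averages of at least three determinations.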

Assay [2] has the same target. The assay can be described thus: Concentration required to inhibit 50% of RT production in HIV-1/MN-infected MT-2 cells. It counts as functional, cell-based. The note with it: MT2. The essentials:
as §1

For assay [3], the system named is Mus musculus. Kind of assay: Drug concentration in blood sample was analyzed by reversed phase HPLC 30 min (c30) after oral application of 120 mg/kg in a standardized formulation. The format is functional. In a few lines:
(§2)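 Female Balb/c mice with free access to food and water, dosed by gavage at 120 mg/kg. Compound dissolved in DMSO at 240 mg/mL, then diluted 1:20 with aqueous 20% hydroxypropyl-β-cyclodextrin, giving a suspension. Four mice per time point; heart blood taken at 30 and 90 min. Plasma deproteinated with acetonitrile and quantified by reversed-phase HPLC-UV against a plasma calibration curve.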

Assay [4] concerns Mus musculus. The assay can be described thus: Drug concentration in blood sample was analyzed by reversed phase HPLC 30 min (c90) after oral application of 120 mg/kg in a standardized formulation. It counts as functional. The note with it: in the assay text read “90 min” for “30 min”. The essentials:
as §2

In assay [5] the test system is Human immunodeficiency virus 1. The assay can be described thus: Antiviral activity against HIV-1 protease inhibitor-resistant strain(CGP 61755 resistant) of the HI virusMutant: K45I,A71Tmix,L76F,I84Vmix). It counts as functional. In a few lines: (§3)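 CEM-SS cells were infected with each HIV-1 strain (MOI 0.001-0.005) for 4 h at 37 °C, then washed and plated at 20 000 cells/well with serial 3-fold compound dilutions in triplicate at 37 °C, 5% CO2. Compound was kept at constant final concentration through cell splitting on day 4 and medium replacement on day 7. Supernatant RT activity was assayed on days 4, 7 and 10. Value is the lowest concentration giving total inhibition of replication until day 10, averaged over at least three determinations.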

Assay [6] relates to Human immunodeficiency virus 1. The assay can be described thus: Antiviral activity against HIV-1 protease inhibitor-resistant strain(Wild type) of the HI virus. The format is functional. In a few lines:
as §3

Assay [7] has as its system Human immunodeficiency virus 1. Kind of assay: Antiviral activity against HIV-1 protease inhibitor-resistant strain(indinavir resistant) of the HI virus(L10R,M46I,L63P,V82T,I84V). The format is functional. In a few lines: as §3
In assay [8] the test system is Human immunodeficiency virus 1. Kind of assay: Antiviral activity against HIV-1 protease inhibitor-resistant strain(saquinavir resistant) of the HI virus.(Mutant: G48V,L90M). It counts as functional. In a few lines: as §3
The subject of assay [9] is Human immunodeficiency virus 1. The assay can be described thus: Antiviral activity against HIV-1 protease inhibitor-resistant strain(CGP 61755 resistant) of the HI virus(Mutant: V32I,M46I,L63P,I84A). It counts as functional. In a few lines: as §3
For assay [10], the system named is Human immunodeficiency virus 1. Kind of assay: Antiviral activity against HIV-1 protease inhibitor-resistant strain(CGP 61755 resistant)of the HI virus(Mutant: V32I,M46I,L63P,I84A). The format is functional. In a few lines: as §3
Assay [11] concerns Human immunodeficiency virus 1. The assay can be described thus: Antiviral activity against HIV-1 protease inhibitor-resistant strain(CGP 61755 resistant)of the HI virusMutant: K45I,A71Tmix,L76F,I84Vmix). It counts as functional. In a few lines:
as §3

Assay [12] concerns Human immunodeficiency virus 1. The assay can be described thus: Antiviral activity against HIV-1 protease inhibitor-resistant strain(indinavir resistant)of the HI virus(L10R,M46I,L63P,V82T,I84V). It counts as functional. In a few lines:
as §3

The structures appear in SMILES notation.

On to `COC(=O)N[C@H](C(=O)N[C@@H](Cc1ccccc1)[C@@H](O)CN(Cc1ccc(-c2ccccc2)cc1)NC(=O)[C@@H](NC(=O)OC)C(C)C)C(C)C`, for which, in [1], the ED90 stood at 10 nM. The same compound registered an ED50 in assay [2] of 1.8 nM. The c30 in the assay with Mus musculus [3] was less than 0.1 µM. In addition, the c90 with Mus musculus [4] stood at 0.3 µM.
On the same counts, the results for `COC(=O)N[C@H](C(=O)NN(Cc1ccc(-c2ccccn2)cc1)C[C@H](O)[C@H](Cc1ccccc1)NC(=O)[C@@H](NC(=O)OC)C(C)(C)C)C(C)C` are 10 nM, 2.6 nM, 15.3 µM and 13.3 µM.
For `CCOC(=O)N[C@H](C(=O)N[C@@H](Cc1ccccc1)[C@@H](O)CN(CC1CCCCC1)NC(=O)[C@@H](NC(=O)OCC)C(C)C)C(C)C` the same measures were 1000 nM, 55 nM, 6.7 µM and 7.8 µM.
As for `COC(=O)N[C@H](C(=O)N[C@@H](Cc1ccccc1)[C@@H](O)CN(Cc1ccc(-c2nccs2)cc1)NC(=O)[C@@H](NC(=O)OC)C(C)(C)C)C(C)(C)C`, the ED in assay [5] is 0.3 µM; in assay [6], 0.01 µM; in assay [7], 0.1 µM; in assay [8] it was 0.004 µM. Further, in [1], the ED90 stood at 3 nM. In assay [2], this compound yielded an ED50 of 0.5 nM. In the assay on Mus musculus [3], this compound gave a c30 of 9.1 µM. Moreover, the c90 with Mus musculus [4] turned out to be 10.2 µM.
For `COC(=O)N[C@H](C(=O)N[C@@H](Cc1ccccc1)[C@@H](O)CN(Cc1ccc(-c2nnn(C)n2)cc1)NC(=O)[C@@H](NC(=O)OC)C(C)(C)C)C(C)(C)C`, the ED in assay [5] was 0.9 µM; in [6] it was 0.01 µM; in assay [7], 0.1 µM; in assay [8] it was 0.01 µM. Besides, the ED90 in [1] was 10 nM. In assay [2], this compound had an ED50 of 0.8 nM. Further, in the assay with Mus musculus [3], the c30 was 20.3 µM. In addition, the c90 in the assay on Mus musculus [4] was 14.7 µM.
For `CCN(CC)c1ccc(CN(C[C@H](O)[C@H](Cc2ccccc2)NC(=O)[C@@H](NC(=O)OC)C(C)(C)C)NC(=O)[C@@H](NC(=O)OC)C(C)(C)C)cc1`, the ED90 in assay [1] worked out at 10 nM. In [2], this compound had an ED50 of 1.6 nM. In the assay on Mus musculus [3], this compound returned a c30 of 11.8 µM. In addition, the c90 in the assay on Mus musculus [4] stood at 7.6 µM.
Consider `CCOC(=O)N[C@H](C(=O)NN(Cc1ccc(-c2ccccn2)cc1)C[C@H](O)[C@H](Cc1ccccc1)NC(=O)[C@@H](NC(=O)OC)C(C)C)C(C)C`, for which, in assay [1], the ED90 is 30 nM. In assay [2], this compound gave an ED50 of 5.4 nM. The same compound returned a c30 with Mus musculus [3] of 0.5 µM. This compound came in with a c90 in the assay with Mus musculus [4] of 0.2 µM.
For `COC(=O)N[C@H](C(=O)N[C@@H](Cc1ccccc1)[C@@H](O)CN(Cc1ccc(-c2ccccn2)cc1)NC(=O)[C@@H](NC(=O)OC)C(C)(C)C)C(C)C` the same measures were 10 nM, 2 nM, 13.8 µM and 12.7 µM.
`COC(=O)N[C@H](C(=O)N[C@@H](Cc1ccccc1)[C@@H](O)CN(Cc1ccc(-c2ccccn2)cc1)NC(=O)[C@@H](NC(=O)OC)C(C)C)C(C)C`: in assay [1], the ED90 stood at 30 nM. The ED50 in assay [2] came out at 7.4 nM. In the assay on Mus musculus [3], this compound gave a c30 of 2.7 µM. Moreover, in the assay on Mus musculus [4], the c90 came out at 2.2 µM.
On the same counts, the results for `COC(=O)N[C@H](C(=O)N[C@@H](Cc1ccccc1)[C@@H](O)CN(CCC(C)C)NC(=O)[C@@H](NC(=O)OC)C(C)C)C(C)C` are 30 nM, 2.7 nM, less than 0.2 µM and 0.4 µM.
On the same counts, the results for `COC(=O)N[C@H](C(=O)N[C@@H](Cc1ccccc1)[C@@H](O)CN(Cc1ccc(-c2nccs2)cc1)NC(=O)[C@@H](NC(=O)OC)C(C)(C)C)C(C)C` are 10 nM, 2.1 nM, 17.5 µM and 14.9 µM.
For `COC(=O)N[C@H](C(=O)N[C@@H](Cc1ccccc1)[C@@H](O)CN(Cc1ccc(-c2cncs2)cc1)NC(=O)[C@@H](NC(=O)OC)C(C)C)C(C)C` the same measures were 30 nM, 5.6 nM, 1.8 µM and 0.1 µM.
In the case of `COC(=O)N[C@H](C(=O)N[C@@H](Cc1ccccc1)[C@@H](O)CN(Cc1ccc(-c2ccccn2)cc1)NC(=O)[C@@H](NC(=O)OC)C(C)(C)C)C(C)(C)C` [ATAZANAVIR], the ED is 0.3 µM in [5]; 0.01 µM in [6]; 0.03 µM in assay [7]; 0.004 µM in assay [8]; 0.3 µM in assay [9]. The compound also showed an ED90 in assay [1] of 3 nM. This compound came in with an ED50 in [2] of 1.4 nM. Besides, the c30 with Mus musculus [3] worked out at 21.8 µM. Besides, in the assay on Mus musculus [4], the c90 was found to be 31.8 µM.
`COC(=O)N[C@H](C(=O)N[C@@H](Cc1ccccc1)[C@@H](O)CN(Cc1ccc(-c2ccccc2)cc1)NC(=O)[C@@H](NC(=O)OC)C(C)(C)C)C(C)C` had an ED90 in assay [1] of 3 nM. Also, in [2], the ED50 worked out at 1.5 nM. The c30 in the assay with Mus musculus [3] stood at 6.3 µM. Moreover, the c90 in the assay with Mus musculus [4] was 5.4 µM.
For the compound `COC(=O)N[C@H](C(=O)N[C@@H](Cc1ccccc1)[C@@H](O)CN(Cc1ccc(-c2ccccc2)cc1)NC(=O)[C@@H](NC(=O)OC)C(C)(C)C)C(C)(C)C`, the ED in assay [10] was found to be 0.9 µM; in [11], 0.3 µM; in assay [6] it was 0.01 µM; in assay [12] it was 0.1 µM; in [8], 0.01 µM. Also, the ED90 in assay [1] was 3 nM. Also, in assay [2], the ED50 was determined as 0.7 nM. In the assay with Mus musculus [3], this compound displayed a c30 of 5.5 µM. The c90 in the assay with Mus musculus [4] was determined as 4.9 µM.
In the case of `COC(=O)N[C@H](C(=O)N[C@@H](Cc1ccccc1)[C@@H](O)CN(Cc1ccc(-c2cncs2)cc1)NC(=O)[C@@H](NC(=O)OC)C(C)(C)C)C(C)C`, the ED90 in assay [1] was 10 nM. In [2], the ED50 worked out at 1.4 nM. For the same compound, the c30 with Mus musculus [3] amounted to 8.5 µM. This compound also gave a c90 in the assay on Mus musculus [4] of 4.4 µM.
On the same counts, the results for `COC(=O)N[C@H](C(=O)N[C@@H](Cc1ccccc1)[C@@H](O)CN(Cc1ccc(-c2nnn(C(C)(C)C)n2)cc1)NC(=O)[C@@H](NC(=O)OC)C(C)(C)C)C(C)(C)C` are 3 nM, 0.8 nM, 4.2 µM and 4.6 µM.
Compound `CCC(C)[C@H](NC(=O)OC)C(=O)N[C@@H](Cc1ccccc1)[C@@H](O)CN(Cc1ccc(-c2ccccn2)cc1)NC(=O)[C@@H](NC(=O)OC)C(C)C` (stereo partly specified) yielded an ED90 in assay [1] of 10 nM. Besides, the ED50 in assay [2] stood at 2.8 nM. In addition, in the assay on Mus musculus [3], the c30 is 0.4 µM. In addition, the c90 in the assay with Mus musculus [4] worked out at 0.3 µM.
As to `CCOC(=O)N[C@H](C(=O)NN(Cc1ccc(-c2cncs2)cc1)C[C@H](O)[C@H](Cc1ccccc1)NC(=O)[C@@H](NC(=O)OC)C(C)(C)C)C(C)C`, the ED90 in [1] is 3 nM. Further, the ED50 in assay [2] worked out at 1.2 nM. In the assay with Mus musculus [3], this compound had a c30 of 1.4 µM. The same compound displayed a c90 in the assay with Mus musculus [4] of 1.4 µM.
Consider `COC(=O)N[C@H](C(=O)NN(Cc1ccc(-c2cncs2)cc1)C[C@H](O)[C@H](Cc1ccccc1)NC(=O)[C@@H](NC(=O)OC)C(C)(C)C)C(C)C`, for which the ED90 in [1] worked out at 10 nM. This compound also showed an ED50 in assay [2] of 1.9 nM. The same compound registered a c30 in the assay with Mus musculus [3] of 8.5 µM. In the assay on Mus musculus [4], this compound returned a c90 of 5.7 µM.
Turning to `COC(=O)N[C@H](C(=O)N[C@@H](Cc1ccccc1)[C@@H](O)CN(Cc1ccc(-c2cncs2)cc1)NC(=O)[C@@H](NC(=O)OC)C(C)(C)C)C(C)(C)C`, the ED90 in [1] was 3 nM. This compound also had an ED50 in [2] of 0.8 nM. In addition, the c30 in the assay with Mus musculus [3] stood at 12.6 µM. The c90 with Mus musculus [4] came out at 9.9 µM.
The compound `COC(=O)N[C@H](C(=O)NN(Cc1ccc(-c2ccccc2)cc1)C[C@H](O)[C@H](Cc1ccccc1)NC(=O)[C@@H](NC(=O)OC)C(C)(C)C)C(C)C` displayed an ED90 in assay [1] of 3 nM. The ED50 in assay [2] was 0.7 nM. Moreover, the c30 in the assay with Mus musculus [3] was 0.6 µM. In addition, the c90 with Mus musculus [4] was 1.1 µM.
